Laboratory results published in PMC10583834 (Chemical Research in Toxicology, 2023).

Legend:
[1] = molecular target: T1, recombinant CYP2B6 (Homo sapiens, UniProt P20813); assay: Glutathione trapping and metabolite formation with recombinant CYP2B6; type: in vitro ADME; conditions: recombinant CYP2B6 100 pmol/mL, 1 mM GSH, 60 min
T1 sequence (P20813 1-491): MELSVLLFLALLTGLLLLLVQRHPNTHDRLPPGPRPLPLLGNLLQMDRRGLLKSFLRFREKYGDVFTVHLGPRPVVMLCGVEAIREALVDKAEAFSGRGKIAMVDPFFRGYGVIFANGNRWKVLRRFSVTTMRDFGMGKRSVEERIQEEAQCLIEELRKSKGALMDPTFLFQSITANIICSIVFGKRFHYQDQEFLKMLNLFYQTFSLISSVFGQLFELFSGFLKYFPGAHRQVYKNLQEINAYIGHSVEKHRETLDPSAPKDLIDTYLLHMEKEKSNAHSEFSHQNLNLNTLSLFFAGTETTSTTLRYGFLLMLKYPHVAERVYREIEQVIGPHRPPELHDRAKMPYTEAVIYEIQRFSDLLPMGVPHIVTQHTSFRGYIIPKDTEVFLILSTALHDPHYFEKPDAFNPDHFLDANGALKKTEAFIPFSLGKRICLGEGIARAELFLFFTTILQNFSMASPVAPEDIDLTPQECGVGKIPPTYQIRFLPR
How it was run: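 Test compound at 50 or 100 μM was incubated with recombinant CYP2B6 (100 pmol/mL) in 100 mM potassium phosphate pH 7.4, 3 mM MgCl2 and 1 mM reduced GSH. Reactions were started with NADPH-regenerating mix, with no-NADPH controls, for 60 min. Methanol stop contained 1 μM 4OH-MDZ internal standard. Samples were centrifuged 20 min at 2000 × g, 4 °C. Supernatants were analysed by LC-UV(280 nm)-MS for metabolites and GSH adducts.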

[2] = test system: CYP3A4; conditions: CYP3A4 inactivation in human liver microsomes; cited from earlier work
[3] = test system: women; conditions: cited from earlier work

In the case of Cc1ccnc2c1NC(=O)c1cccnc1N2C1CC1 [NVP, Nevirapine], the GSH metabolite formation [1] is listed as “no GSH metabolite was detected”, the Ki [2] is listed as […] and the “Increased risk for severe rash reactions in women” value [3] is listed as 7 fold.
